The Kd is the constant that tells how readily two partners part at equilibrium. In general, fraction unbound refers to the share of the substance not bound to proteins or other matrix. Low values mean extensive binding, high ones weak binding.

This note sets out measurements from ChEMBL document CHEMBL4350961, “Discovery of Pyrrolo[3,2- d]pyrimidin-4-one Derivatives as a New Class of Potent and Cell-Active Inhibitors of P300/CBP-Associated Factor Bromodomain” (J Med Chem, 2019).

Calls of active or inactive are those of the source. The calls are words filed in the database; no cut-off is given here.

The target of data set [1] is Nucleosome-remodeling factor subunit BPTF (Homo sapiens, UniProt Q12830). The data set is described as follows: Binding affinity to human N-terminal His-tagged FALZ by isothermal titration calorimetry. The method, boiled down: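 Bromodomain (His-tag removed by TEV for PCAF and GCN5) in the syringe, ligand in the cell. One 0.4 μL injection, then 19 of 2 μL. Dilution heat subtracted; KD from an independent single-site binding model.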
In general terms: ITC needs no label: the signal is the heat of the interaction.

Data set [2] deals with Bromodomain-containing protein 4 (Homo sapiens) (UniProt O60885). Briefly: Binding affinity to human partial length BRD4 bromodomain 2 long isoform (K333 to E460 residues) expressed in bacterial expression system at 1 uM by BROMOscan assay. The method, boiled down:
(§1)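 BROMOscan bromodomain cross-screen run by an outside service, compound at 1 µM against 32 recombinant bromodomains. Binding given as percent of control.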

Data set [3] concerns the target Bromodomain testis-specific protein (Homo sapiens) (UniProt Q58F21). Briefly: Binding affinity to human partial length BRDT bromodomain 2 (K250 to E382 residues) expressed in bacterial expression system at 1 uM by BROMOscan assay. The method, boiled down: as §1
Data set [4] addresses E3 ubiquitin-protein ligase TRIM33 (Homo sapiens) (UniProt Q9UPN9). The data set is described as follows: Binding affinity to human partial length TRIM33 (D882 to A1087 residues) expressed in bacterial expression system at 1 uM by BROMOscan assay. The method, boiled down: as §1
Data set [5] is described as follows: Unbound fraction in Sprague-Dawley rat plasma at 1 uM measured after 16 hrs by equilibrium dialysis-based LC-MS/MS analysis. In kind it is ADME, cell-free.
Data set [6] concerns the target Ephrin type-B receptor 3 (Homo sapiens) (UniProt P54753). The data set is described as follows: Inhibition of recombinant human EphB3 (599 to 920 residues) at 10 uM using poly (Glu, Tyr) 4:1 as substrate measured after 40 mins in presence of [gamma33P]ATP by scintillation counting method.
In data set [7] the target is Rhodopsin kinase GRK7 (Homo sapiens) (UniProt Q8WTQ7). The data set is described as follows: Inhibition of recombinant full-length human GRK7 at 10 uM using casein as substrate measured after 40 mins in presence of [gamma33P]ATP by scintillation counting method.
Sequence of Rhodopsin kinase GRK7 (Homo sapiens) (Q8WTQ7 whole entry, the tested form may be a part): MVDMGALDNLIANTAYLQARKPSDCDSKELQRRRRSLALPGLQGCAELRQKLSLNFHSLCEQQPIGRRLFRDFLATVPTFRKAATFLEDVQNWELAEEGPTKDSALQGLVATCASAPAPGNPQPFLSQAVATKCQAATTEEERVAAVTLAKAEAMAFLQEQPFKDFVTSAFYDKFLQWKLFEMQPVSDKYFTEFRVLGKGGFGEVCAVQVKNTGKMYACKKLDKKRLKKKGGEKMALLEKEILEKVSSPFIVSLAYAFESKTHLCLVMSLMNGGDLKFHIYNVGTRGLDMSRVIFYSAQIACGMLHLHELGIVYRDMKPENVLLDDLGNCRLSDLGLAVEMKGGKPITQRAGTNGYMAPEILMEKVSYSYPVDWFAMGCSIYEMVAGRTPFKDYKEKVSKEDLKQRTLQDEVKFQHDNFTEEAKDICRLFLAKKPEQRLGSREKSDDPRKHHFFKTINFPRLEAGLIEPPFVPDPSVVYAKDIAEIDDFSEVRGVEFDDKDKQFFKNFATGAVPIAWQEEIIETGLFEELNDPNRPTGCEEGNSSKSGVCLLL
For data set [8], the system named is Homeodomain-interacting protein kinase 2 (Homo sapiens), Q9H2X6 [UNDEFINED MUTATION]. The data set is described as follows: Inhibition of recombinant human HIPK2 I471N mutant (165 to 564 residues) at 10 uM using myelin basic protein as substrate measured after 40 mins in presence of [gamma33P]ATP by scintillation counting method.
Data set [9] addresses Inhibitor of nuclear factor kappa-B kinase subunit beta (Homo sapiens) (UniProt O14920). Briefly: Inhibition of recombinant full-length human IKKbeta at 10 uM using peptide substrate measured after 40 mins in presence of [gamma33P]ATP by scintillation counting method.
Data set [10] has as its target MAP kinase-interacting serine/threonine-protein kinase 2 (Homo sapiens) (UniProt Q9HBH9). The data set is described as follows: Inhibition of recombinant full-length human Mnk2 at 10 uM using myelin basic protein as substrate measured after 40 mins in presence of [gamma33P]ATP by scintillation counting method.
Data set [11] deals with Serine/threonine-protein kinase Nek2 (Homo sapiens) (UniProt P51955). Briefly: Inhibition of recombinant full-length human NEK2 at 10 uM using myelin basic protein as substrate measured after 40 mins in presence of [gamma33P]ATP by scintillation counting method.
Data set [12] has as its target Serine/threonine-protein kinase Nek3 (Homo sapiens) (UniProt P51956). The data set is described as follows: Inhibition of recombinant full-length human NEK3 at 10 uM using myelin basic protein as substrate measured after 40 mins in presence of [gamma33P]ATP by scintillation counting method.
The target of data set [13] is Serine/threonine-protein kinase Nek11 (Homo sapiens) (UniProt Q8NG66). The data set is described as follows: Inhibition of recombinant full-length human NEK11 at 10 uM using myelin basic protein as substrate measured after 40 mins in presence of [gamma33P]ATP by scintillation counting method.
Data set [14] has as its target PAS domain-containing serine/threonine-protein kinase (Homo sapiens) (UniProt Q96RG2). The data set is described as follows: Inhibition of recombinant human PASK (995 to end residues) at 10 uM using KKLNRTLSFAEPG as substrate measured after 40 mins in presence of [gamma33P]ATP by scintillation counting method.
For data set [15], the target named is cGMP-dependent protein kinase 1 (Homo sapiens) (UniProt Q13976). Briefly: Inhibition of recombinant full-length human PKG1alpha at 10 uM using RRRLSFAEPG as substrate measured after 40 mins in presence of [gamma33P]ATP by scintillation counting method.
Data set [16] concerns the target Interferon-induced, double-stranded RNA-activated protein kinase (Homo sapiens) (UniProt P19525). The data set is described as follows: Inhibition of recombinant human PKR (252 to end residues) at 10 uM using RSRSRSRSRSRSRSR as substrate measured after 40 mins in presence of [gamma33P]ATP by scintillation counting method.
Data set [17] has as its target Ribosomal protein S6 kinase alpha-1 (Homo sapiens) (UniProt Q15418). Briefly: Inhibition of recombinant full-length human Rsk1 at 10 uM using KKKNRTLSVA as substrate measured after 40 mins in presence of [gamma33P]ATP by scintillation counting method.
Data set [18] addresses Serine/threonine-protein kinase SBK1 (Homo sapiens) (UniProt Q52WX2). The data set is described as follows: Inhibition of recombinant full-length human SBK1 at 10 uM using KKLRRTLSVA as substrate measured after 120 mins in presence of [gamma33P]ATP by scintillation counting method.
Data set [19] has as its target Serine/threonine-protein kinase SIK2 (Homo sapiens) (UniProt Q9H0K1). Briefly: Inhibition of human SIK2 (1 to 276 residues) using KKKVSRSGLYRSPSMPENLNRPR as substrate measured after 40 mins in presence of [gamma33P]ATP by scintillation counting method. The method, boiled down: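 Kinase panel of 422 kinases screened by Eurofins KinaseProfiler at a single test-compound concentration of 10 µM.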

Data set [20] has as its target Serine/threonine-protein kinase tousled-like 1 (Homo sapiens) (UniProt Q9UKI8). Briefly: Inhibition of recombinant full-length human TLK1 at 10 uM using casein as substrate measured after 40 mins in presence of [gamma33P]ATP by scintillation counting method.
Data set [21] has as its target High affinity nerve growth factor receptor (Homo sapiens) (UniProt P04629). The data set is described as follows: Inhibition of human TrkA (440 to end residues) using KKKSPGEYVNIEFG as substrate measured after 40 mins in presence of [gamma33P]ATP by scintillation counting method.
The target in data set [22] is NT-3 growth factor receptor (Homo sapiens) (UniProt Q16288). The data set is described as follows: Inhibition of human TrkC (510 to end residues) using GEEPLYWSFPAKKK as substrate measured after 40 mins in presence of [gamma33P]ATP by scintillation counting method.
The species entered for a further data set is Homo sapiens. Briefly: Inhibition of recombinant full-length human PI3K p120gamma R459Q mutant at 10 uM using phosphatidylinositol-4, 5-bisphosphate as substrate measured after 40 mins by fluorescence assay.
Data set [23] addresses PI3-kinase p110-alpha/p85-alpha (Homo sapiens) (UniProt P27986+P42336). The data set is described as follows: Inhibition of recombinant full-length human PI3K p110alpha/p85alpha at 10 uM using phosphatidylinositol-4, 5-bisphosphate as substrate measured after 40 mins by fluorescence assay. Type of data set: protein-complex assay.

Sequence of Serine/threonine-protein kinase tousled-like 1 (Homo sapiens) (Q9UKI8 whole entry): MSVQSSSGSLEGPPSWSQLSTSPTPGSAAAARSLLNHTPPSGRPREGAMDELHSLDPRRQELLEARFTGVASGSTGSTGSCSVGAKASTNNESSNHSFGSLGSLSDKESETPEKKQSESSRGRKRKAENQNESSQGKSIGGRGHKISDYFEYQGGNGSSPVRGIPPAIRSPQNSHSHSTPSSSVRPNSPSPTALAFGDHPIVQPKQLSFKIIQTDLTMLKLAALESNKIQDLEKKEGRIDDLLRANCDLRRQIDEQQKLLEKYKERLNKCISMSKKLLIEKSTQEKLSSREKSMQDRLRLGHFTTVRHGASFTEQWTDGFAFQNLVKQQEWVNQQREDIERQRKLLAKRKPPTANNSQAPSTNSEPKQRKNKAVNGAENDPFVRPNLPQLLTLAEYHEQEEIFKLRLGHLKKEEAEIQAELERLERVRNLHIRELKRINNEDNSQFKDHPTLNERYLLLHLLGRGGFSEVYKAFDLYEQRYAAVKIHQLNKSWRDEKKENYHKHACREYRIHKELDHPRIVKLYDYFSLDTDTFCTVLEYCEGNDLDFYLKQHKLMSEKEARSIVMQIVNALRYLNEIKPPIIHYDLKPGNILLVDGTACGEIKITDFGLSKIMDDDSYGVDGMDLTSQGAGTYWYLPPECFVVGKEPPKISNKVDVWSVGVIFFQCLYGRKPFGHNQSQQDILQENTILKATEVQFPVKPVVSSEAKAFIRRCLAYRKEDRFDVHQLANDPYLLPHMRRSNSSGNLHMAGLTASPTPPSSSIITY
Sequence of Ribosomal protein S6 kinase alpha-1 (Homo sapiens) (Q15418 whole entry): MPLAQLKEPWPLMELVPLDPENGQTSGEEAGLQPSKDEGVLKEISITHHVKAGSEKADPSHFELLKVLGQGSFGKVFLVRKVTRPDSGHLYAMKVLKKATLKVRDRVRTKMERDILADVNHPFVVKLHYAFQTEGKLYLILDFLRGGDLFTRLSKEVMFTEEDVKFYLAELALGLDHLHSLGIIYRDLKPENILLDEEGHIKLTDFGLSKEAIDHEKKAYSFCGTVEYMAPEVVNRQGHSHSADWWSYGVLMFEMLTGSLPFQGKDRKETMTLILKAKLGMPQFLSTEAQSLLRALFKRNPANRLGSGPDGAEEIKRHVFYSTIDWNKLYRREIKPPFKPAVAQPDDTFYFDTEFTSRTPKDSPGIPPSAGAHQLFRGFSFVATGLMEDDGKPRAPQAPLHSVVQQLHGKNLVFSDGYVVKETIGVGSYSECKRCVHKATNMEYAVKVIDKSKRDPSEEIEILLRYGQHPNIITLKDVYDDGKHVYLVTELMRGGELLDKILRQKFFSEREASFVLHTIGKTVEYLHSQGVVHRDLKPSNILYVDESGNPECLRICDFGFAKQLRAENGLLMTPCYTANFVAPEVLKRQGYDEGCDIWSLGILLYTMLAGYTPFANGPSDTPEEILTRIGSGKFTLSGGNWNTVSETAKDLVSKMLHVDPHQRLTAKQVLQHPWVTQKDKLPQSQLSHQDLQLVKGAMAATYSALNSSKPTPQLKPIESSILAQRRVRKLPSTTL
Sequence of Inhibitor of nuclear factor kappa-B kinase subunit beta (Homo sapiens) (O14920 whole entry): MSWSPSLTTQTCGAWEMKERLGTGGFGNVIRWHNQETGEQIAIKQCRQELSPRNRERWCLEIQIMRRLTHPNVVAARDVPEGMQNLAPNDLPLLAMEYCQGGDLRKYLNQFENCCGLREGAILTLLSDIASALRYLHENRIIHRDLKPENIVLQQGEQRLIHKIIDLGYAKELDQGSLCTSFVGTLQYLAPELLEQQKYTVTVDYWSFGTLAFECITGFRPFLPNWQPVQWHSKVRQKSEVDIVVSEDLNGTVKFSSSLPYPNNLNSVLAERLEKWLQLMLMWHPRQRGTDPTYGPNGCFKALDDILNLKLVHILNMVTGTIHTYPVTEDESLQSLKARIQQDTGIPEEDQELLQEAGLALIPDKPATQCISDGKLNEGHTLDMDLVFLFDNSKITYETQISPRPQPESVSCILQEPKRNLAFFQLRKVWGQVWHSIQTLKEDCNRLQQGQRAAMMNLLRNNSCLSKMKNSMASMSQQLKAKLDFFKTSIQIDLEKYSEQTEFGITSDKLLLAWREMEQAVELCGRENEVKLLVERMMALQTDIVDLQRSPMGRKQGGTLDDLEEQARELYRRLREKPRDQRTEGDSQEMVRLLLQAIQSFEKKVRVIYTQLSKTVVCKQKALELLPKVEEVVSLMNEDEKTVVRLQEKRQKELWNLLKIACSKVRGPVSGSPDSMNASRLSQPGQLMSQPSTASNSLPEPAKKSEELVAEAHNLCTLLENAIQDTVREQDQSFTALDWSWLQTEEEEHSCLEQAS
Sequence of E3 ubiquitin-protein ligase TRIM33 (Homo sapiens) (Q9UPN9 whole entry, the tested form may be a part): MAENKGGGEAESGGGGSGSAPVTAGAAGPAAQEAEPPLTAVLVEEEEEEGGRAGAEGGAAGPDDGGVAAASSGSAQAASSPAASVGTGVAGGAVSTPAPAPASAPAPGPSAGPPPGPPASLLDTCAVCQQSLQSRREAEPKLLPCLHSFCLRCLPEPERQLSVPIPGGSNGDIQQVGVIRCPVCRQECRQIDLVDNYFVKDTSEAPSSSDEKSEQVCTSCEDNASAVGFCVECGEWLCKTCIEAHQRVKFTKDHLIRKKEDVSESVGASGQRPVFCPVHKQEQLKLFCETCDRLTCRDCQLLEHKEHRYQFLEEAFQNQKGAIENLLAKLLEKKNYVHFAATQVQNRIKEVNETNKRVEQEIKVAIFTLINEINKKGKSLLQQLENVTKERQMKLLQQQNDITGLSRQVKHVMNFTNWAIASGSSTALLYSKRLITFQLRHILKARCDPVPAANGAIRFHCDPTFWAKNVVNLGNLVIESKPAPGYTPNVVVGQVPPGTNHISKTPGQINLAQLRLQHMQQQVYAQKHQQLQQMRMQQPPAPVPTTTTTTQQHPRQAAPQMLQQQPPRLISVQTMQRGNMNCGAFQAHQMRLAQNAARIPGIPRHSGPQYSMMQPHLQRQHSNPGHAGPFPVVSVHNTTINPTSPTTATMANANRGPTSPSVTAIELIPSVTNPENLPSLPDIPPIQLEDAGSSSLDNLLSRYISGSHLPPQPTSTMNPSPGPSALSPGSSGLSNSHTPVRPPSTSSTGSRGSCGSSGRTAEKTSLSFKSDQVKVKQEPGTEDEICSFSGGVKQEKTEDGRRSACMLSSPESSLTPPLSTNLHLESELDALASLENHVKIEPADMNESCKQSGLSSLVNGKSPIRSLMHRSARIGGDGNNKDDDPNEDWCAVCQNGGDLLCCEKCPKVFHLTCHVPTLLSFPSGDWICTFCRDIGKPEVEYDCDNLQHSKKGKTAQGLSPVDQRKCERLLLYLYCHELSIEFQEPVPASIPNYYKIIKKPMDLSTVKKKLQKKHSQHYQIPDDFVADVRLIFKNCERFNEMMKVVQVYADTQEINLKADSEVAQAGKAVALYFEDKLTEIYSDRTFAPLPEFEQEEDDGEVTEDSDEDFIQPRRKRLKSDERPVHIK
Sequence of Interferon-induced, double-stranded RNA-activated protein kinase (Homo sapiens) (P19525 whole entry): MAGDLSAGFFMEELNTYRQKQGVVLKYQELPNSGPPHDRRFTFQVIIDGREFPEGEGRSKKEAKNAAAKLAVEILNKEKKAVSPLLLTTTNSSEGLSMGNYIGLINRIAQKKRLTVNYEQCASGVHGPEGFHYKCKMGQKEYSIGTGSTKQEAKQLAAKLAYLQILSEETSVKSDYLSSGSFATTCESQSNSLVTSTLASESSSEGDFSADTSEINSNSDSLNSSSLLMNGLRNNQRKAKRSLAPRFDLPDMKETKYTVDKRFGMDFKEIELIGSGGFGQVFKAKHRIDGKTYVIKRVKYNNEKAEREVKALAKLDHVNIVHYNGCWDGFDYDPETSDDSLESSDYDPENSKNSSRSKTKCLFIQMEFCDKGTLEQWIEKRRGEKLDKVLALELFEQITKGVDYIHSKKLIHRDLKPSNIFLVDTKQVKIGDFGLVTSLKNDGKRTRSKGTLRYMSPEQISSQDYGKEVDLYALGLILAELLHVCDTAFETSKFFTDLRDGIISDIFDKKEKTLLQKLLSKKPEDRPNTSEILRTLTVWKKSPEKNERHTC
Sequence of Serine/threonine-protein kinase SBK1 (Homo sapiens) (Q52WX2 whole entry, the tested form may be a part): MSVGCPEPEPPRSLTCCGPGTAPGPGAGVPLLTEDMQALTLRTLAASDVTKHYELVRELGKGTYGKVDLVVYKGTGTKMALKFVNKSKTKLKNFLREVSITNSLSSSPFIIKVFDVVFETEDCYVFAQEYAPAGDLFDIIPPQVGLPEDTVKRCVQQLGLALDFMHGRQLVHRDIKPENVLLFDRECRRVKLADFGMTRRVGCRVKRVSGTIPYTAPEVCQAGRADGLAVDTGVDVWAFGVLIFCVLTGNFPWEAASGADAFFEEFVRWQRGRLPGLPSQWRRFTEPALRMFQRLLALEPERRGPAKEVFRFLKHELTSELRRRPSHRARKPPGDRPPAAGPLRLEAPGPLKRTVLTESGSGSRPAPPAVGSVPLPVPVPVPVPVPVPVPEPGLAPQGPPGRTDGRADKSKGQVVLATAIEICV

As to `CN1C[C@H](Nc2nc3cc[nH]c3c(=O)n2C)C[C@H](c2ccc3c(c2)OCCO3)C1`, binding in data set [1] was characterised by a dissociation constant (Kd) of 917 nM. In addition, the outcome in data set [2], in data set [3] and in data set [4] was inactive. The fraction unbound at 16 h, 1 µM in [5] was determined as 0.058. For the same compound, the inhibition result in [6], in data set [7], in [8], in [9], in data set [10] and in [11] was “inactive” in each case. Also, the inhibition entry in data set [12], in [13], in data set [14], in [15], in data set [16] and in data set [17] was “inactive” in each case. Moreover, the inhibition result (in data set [18]; in data set [19]; in data set [20]; in data set [21]; in data set [22]; in the data set filed under Homo sapiens) was “inactive” each time. In addition, the inhibition entry in data set [23] is “inactive”.
